From ChEMBL document CHEMBL1153382 (J Med Chem, 2009) come the findings set out here.

Activity calls are given as the source filed them. The calls are words filed in the database; no cut-off is given here. Where only a bound is given, the exact number is not on record here.

T2 sequence (P41595 whole entry): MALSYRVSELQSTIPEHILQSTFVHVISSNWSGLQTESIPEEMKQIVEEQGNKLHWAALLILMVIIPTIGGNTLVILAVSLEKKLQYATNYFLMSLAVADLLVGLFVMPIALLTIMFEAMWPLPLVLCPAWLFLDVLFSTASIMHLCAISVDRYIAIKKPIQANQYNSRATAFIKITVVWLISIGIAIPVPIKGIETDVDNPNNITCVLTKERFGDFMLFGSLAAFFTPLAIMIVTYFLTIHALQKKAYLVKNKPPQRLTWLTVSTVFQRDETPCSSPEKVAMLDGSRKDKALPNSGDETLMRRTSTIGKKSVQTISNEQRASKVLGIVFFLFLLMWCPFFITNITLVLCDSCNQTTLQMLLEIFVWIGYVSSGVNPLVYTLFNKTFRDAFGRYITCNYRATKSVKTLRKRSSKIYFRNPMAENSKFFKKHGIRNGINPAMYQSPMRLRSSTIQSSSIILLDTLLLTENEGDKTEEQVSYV
Chain of Sodium-dependent dopamine transporter (Q01959 whole entry): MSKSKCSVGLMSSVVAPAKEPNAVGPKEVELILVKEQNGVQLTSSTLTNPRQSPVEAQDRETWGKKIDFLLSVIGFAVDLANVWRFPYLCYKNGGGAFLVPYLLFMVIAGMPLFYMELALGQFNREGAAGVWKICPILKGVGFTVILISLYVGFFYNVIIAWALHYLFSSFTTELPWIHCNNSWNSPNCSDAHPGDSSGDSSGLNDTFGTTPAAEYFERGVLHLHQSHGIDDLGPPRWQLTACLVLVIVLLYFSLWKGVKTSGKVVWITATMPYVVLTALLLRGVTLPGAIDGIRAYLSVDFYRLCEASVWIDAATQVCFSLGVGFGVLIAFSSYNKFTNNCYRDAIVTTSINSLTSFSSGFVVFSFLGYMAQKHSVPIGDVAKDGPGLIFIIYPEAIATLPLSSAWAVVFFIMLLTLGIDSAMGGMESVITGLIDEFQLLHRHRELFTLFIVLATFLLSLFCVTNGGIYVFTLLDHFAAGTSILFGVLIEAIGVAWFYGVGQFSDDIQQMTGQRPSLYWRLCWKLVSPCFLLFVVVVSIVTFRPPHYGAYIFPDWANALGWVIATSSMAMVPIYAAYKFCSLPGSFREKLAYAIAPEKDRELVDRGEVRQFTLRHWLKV

The target of one assay is T1, 5-hydroxytryptamine receptor 2A (Homo sapiens, UniProt P28223). The experiment in a line: Agonist activity at human 5HT2A receptor expressed in HEK293 cells at 10 uM assessed as calcium flux by FLIPR assay relative to serotonin. The assay is classed as functional, cell-based. A general note: Calcium assays in cells follow changes in intracellular calcium, usually with a dye or a luminescent sensor.
T1 sequence (P28223 whole entry): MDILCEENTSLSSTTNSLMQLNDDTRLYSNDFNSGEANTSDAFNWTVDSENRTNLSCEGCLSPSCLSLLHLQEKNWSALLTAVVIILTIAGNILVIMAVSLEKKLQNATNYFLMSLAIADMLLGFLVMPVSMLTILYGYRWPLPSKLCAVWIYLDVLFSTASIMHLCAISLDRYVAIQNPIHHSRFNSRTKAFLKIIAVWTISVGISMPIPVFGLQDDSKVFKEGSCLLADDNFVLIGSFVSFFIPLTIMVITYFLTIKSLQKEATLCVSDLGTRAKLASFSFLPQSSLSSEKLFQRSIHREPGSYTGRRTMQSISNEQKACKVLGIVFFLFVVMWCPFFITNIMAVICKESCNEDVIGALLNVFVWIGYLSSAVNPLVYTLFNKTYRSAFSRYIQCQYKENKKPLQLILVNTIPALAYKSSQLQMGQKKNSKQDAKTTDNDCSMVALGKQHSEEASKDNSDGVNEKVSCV
As a reminder, the Emax is the maximal effect, on the per cent scale that the assay sets. Consider `NC[C@H]1C[C@@H]1c1cccc(-c2ccc(F)cc2)c1` (relative stereo), for which the Emax is less than 12%.
Same read-out and setting: for `NC[C@H]1C[C@@H]1c1ccccc1-c1cc2ccccc2o1` (relative stereo) the value was less than 12%.
Still for that read-out and setting: as for `NC[C@H]1C[C@@H]1c1cccc(NCc2ccccc2)c1` (relative stereo), the figure is less than 12%; as for `NC[C@H]1C[C@@H]1c1cccc(-c2ccc(C(F)(F)F)cc2)c1` (relative stereo), less than 12%.
Consider `NC[C@H]1C[C@@H]1c1cccc(-c2ccc(Cl)cc2)c1` (relative stereo), for which the Emax is less than 12%.
Still for that read-out and setting: for `NC[C@@H]1C[C@H]1c1ccccc1Br` (relative stereo) [listing 1 of 2 here] the value was 71%; for `NC[C@H]1C[C@@H]1c1ccc(F)cc1` (relative stereo), 67%; for `NC[C@H]1C[C@@H]1c1ccc(F)cc1Cl` (relative stereo), 91%.
On the same count and under the same terms, for `NC[C@H]1C[C@@H]1c1ccc(O)cc1` (relative stereo) the value was less than 12%; for `C[C@H]1CNCCc2ccc(Cl)cc21` [LORCASERIN], 26%.

In another assay the target is T1, 5-hydroxytryptamine receptor 2A. The experiment in a line: Agonist activity at human 5HT2A receptor expressed in HEK293 cells assessed as calcium flux by FLIPR assay. The assay is classed as functional, cell-based.
For `NC[C@H]1C[C@@H]1c1cccc(-c2ccc(F)cc2)c1` (relative stereo), the result was inactive.
On to `NC[C@H]1C[C@@H]1c1ccccc1-c1cc2ccccc2o1` (relative stereo), for which the outcome was inactive.
`NC[C@H]1C[C@@H]1c1cccc(NCc2ccccc2)c1` (relative stereo): the outcome was inactive.
As usually defined, the EC50 is the concentration at which the effect is half-maximal. As for `NC[C@@H]1C[C@H]1c1ccccc1Br` (relative stereo) [listing 2 of 2 here], the half-maximal effective concentration (EC50) came to 94 nM.
On to `NC[C@H]1C[C@@H]1c1cccc(-c2ccc(C(F)(F)F)cc2)c1` (relative stereo), for which the outcome was inactive.
Same read-out and setting: for `NC[C@H]1C[C@@H]1c1cccc(-c2ccc(Cl)cc2)c1` (relative stereo) the value was “inactive”; for `NC[C@H]1C[C@@H]1c1ccc(O)cc1` (relative stereo), “inactive”.

A further assay has as its target T2, 5-hydroxytryptamine receptor 2B (Homo sapiens, UniProt P41595). The experiment in a line: Agonist activity at human 5HT2B receptor expressed in HEK293 cells assessed as calcium flux by FLIPR assay. The assay is classed as functional, cell-based.
For the molecule `NC[C@H]1C[C@@H]1c1cccc(-c2ccc(F)cc2)c1` (relative stereo), the outcome was inactive.
`NC[C@H]1C[C@@H]1c1ccccc1-c1cc2ccccc2o1` (relative stereo): the EC50 is more than 1000 nM.
Turning to `NC[C@H]1C[C@@H]1c1cccc(NCc2ccccc2)c1` (relative stereo), the outcome was inactive.
`NC[C@@H]1C[C@H]1c1ccccc1Br` (relative stereo) [listing 2 of 2 here]: the concentration for a half-maximal effect (EC50) was determined as 4.8 nM.
As for `NC[C@H]1C[C@@H]1c1cccc(-c2ccc(C(F)(F)F)cc2)c1` (relative stereo), the outcome was inactive.
The same measure, in the same setting: as for `NC[C@H]1C[C@@H]1c1cccc(-c2ccc(Cl)cc2)c1` (relative stereo), the entry is “inactive”; as for `NC[C@H]1C[C@@H]1c1ccc(O)cc1` (relative stereo), “inactive”.

The next assay deals with T2, 5-hydroxytryptamine receptor 2B. Description: Agonist activity at human 5HT2B receptor expressed in HEK293 cells at 10 uM assessed as calcium flux by FLIPR assay relative to serotonin. The assay is classed as functional, cell-based.
Regarding `NC[C@H]1C[C@@H]1c1cccc(-c2ccc(F)cc2)c1` (relative stereo), the Emax was less than 12%.
`NC[C@H]1C[C@@H]1c1ccccc1-c1cc2ccccc2o1` (relative stereo): the Emax is 10%.
As for `NC[C@H]1C[C@@H]1c1cccc(NCc2ccccc2)c1` (relative stereo), the Emax was less than 12%.
Same read-out and setting: for `NC[C@H]1C[C@@H]1c1cccc(-c2ccc(C(F)(F)F)cc2)c1` (relative stereo) the value was less than 12%.
For `NC[C@H]1C[C@@H]1c1cccc(-c2ccc(Cl)cc2)c1` (relative stereo), the Emax was less than 12%.
Same read-out and setting: as for `NC[C@@H]1C[C@H]1c1ccccc1Br` (relative stereo) [listing 1 of 2 here], the figure is 86%.
In the case of `NC[C@H]1C[C@@H]1c1ccc(F)cc1` (relative stereo), the Emax is 89%.
Take `NC[C@H]1C[C@@H]1c1ccc(F)cc1Cl` (relative stereo): the Emax is 97%.
Turning to `NC[C@H]1C[C@@H]1c1ccc(O)cc1` (relative stereo), the Emax is less than 12%.

In the next assay the target is T3, 5-hydroxytryptamine receptor 2C (Homo sapiens) (UniProt P28335).
T3 sequence (whole entry): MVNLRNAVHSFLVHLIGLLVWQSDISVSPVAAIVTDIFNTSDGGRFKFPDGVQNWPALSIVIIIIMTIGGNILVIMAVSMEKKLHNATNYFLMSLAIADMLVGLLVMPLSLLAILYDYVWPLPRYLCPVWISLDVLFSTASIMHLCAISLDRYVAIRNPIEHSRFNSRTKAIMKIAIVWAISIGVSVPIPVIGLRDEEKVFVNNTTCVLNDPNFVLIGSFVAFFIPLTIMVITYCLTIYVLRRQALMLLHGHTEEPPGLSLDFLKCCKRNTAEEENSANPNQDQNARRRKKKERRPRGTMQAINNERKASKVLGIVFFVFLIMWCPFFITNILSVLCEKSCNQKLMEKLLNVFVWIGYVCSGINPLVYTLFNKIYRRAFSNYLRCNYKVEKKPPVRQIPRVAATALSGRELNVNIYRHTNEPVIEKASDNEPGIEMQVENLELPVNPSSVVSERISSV
Description: (§1) Agonist activity at human 5HT2C receptor expressed in HEK293 cells assessed as calcium flux by FLIPR assay. The class given is functional, cell-based.
Consider `NC[C@H]1C[C@@H]1c1ccc(O)cc1` (relative stereo), for which the result was inactive.

For a further assay, the target named is T4, 5-hydroxytryptamine receptor 2C (Homo sapiens, UniProt P28335).
T4 sequence (P28335 whole entry): T3 sequence (whole entry)
The description is as §1. The assay is classed as functional, cell-based.
Consider `NC[C@H]1C[C@@H]1c1cccc(-c2ccc(F)cc2)c1` (relative stereo), for which the EC50 came to 695 nM.
Consider `NC[C@H]1C[C@@H]1c1ccccc1-c1cc2ccccc2o1` (relative stereo), for which the EC50 was 1960 nM.
Consider `NC[C@H]1C[C@@H]1c1cccc(NCc2ccccc2)c1` (relative stereo), for which the concentration giving a half-maximal response (EC50) was found to be 1180 nM.
For `NC[C@@H]1C[C@H]1c1ccccc1Br` (relative stereo) [listing 2 of 2 here], the EC50 came to 1.3 nM.
Take `NC[C@H]1C[C@@H]1c1cccc(-c2ccc(C(F)(F)F)cc2)c1` (relative stereo): the EC50 was more than 1000 nM.
The same measure, in the same setting: as for `NC[C@H]1C[C@@H]1c1cccc(-c2ccc(Cl)cc2)c1` (relative stereo), the figure is 1580 nM.

The target of another assay is T3, 5-hydroxytryptamine receptor 2C (Homo sapiens). The experiment in a line: Agonist activity at human 5HT2C receptor expressed in HEK293 cells at 10 uM assessed as calcium flux by FLIPR assay relative to serotonin. The class given is functional, cell-based.
Turning to `NC[C@H]1C[C@@H]1c1cccc(-c2ccc(F)cc2)c1` (relative stereo), the Emax came out at 79%.
Turning to `NC[C@H]1C[C@@H]1c1ccccc1-c1cc2ccccc2o1` (relative stereo), the Emax came out at 66%.
The same measure, in the same setting: for `NC[C@H]1C[C@@H]1c1cccc(NCc2ccccc2)c1` (relative stereo) the value was 77%.
The same measure, in the same setting: as for `NC[C@H]1C[C@@H]1c1cccc(-c2ccc(C(F)(F)F)cc2)c1` (relative stereo), the figure is 61%.
The same measure, in the same setting: for `NC[C@H]1C[C@@H]1c1cccc(-c2ccc(Cl)cc2)c1` (relative stereo) the value was 87%; for `NC[C@@H]1C[C@H]1c1ccccc1Br` (relative stereo) [listing 1 of 2 here], 76%.
In the case of `NC[C@H]1C[C@@H]1c1ccc(F)cc1` (relative stereo), the Emax was found to be 93%.
The same measure, in the same setting: as for `NC[C@H]1C[C@@H]1c1ccc(F)cc1Cl` (relative stereo), the figure is 100%.
For `NC[C@H]1C[C@@H]1c1ccc(O)cc1` (relative stereo), the Emax was less than 12%.
Same read-out and setting: as for `C[C@H]1CNCCc2ccc(Cl)cc21` [LORCASERIN], the figure is 124%.

The target in a further assay is Serotonin 2 receptors; 5-HT2a & 5-HT2c (Homo sapiens) (UniProt P28223+P28335). Description: Selectivity ratio of EC50 for human 5HT2A receptor to EC50 for human 5HT2C receptor.
Chain of Serotonin 2 receptors; 5-HT2a & 5-HT2c (Homo sapiens) (P28223 whole entry, looked up, one chain of several): as the sequence (P28223 whole entry) above
Take `NC[C@@H]1C[C@H]1c1ccccc1Br` (relative stereo) [listing 1 of 2 here]: the Ratio EC50 is 73.
Still for that read-out and setting: for `NC[C@H]1C[C@@H]1c1ccc(F)cc1` (relative stereo) the value was 47; for `NC[C@H]1C[C@@H]1c1ccc(F)cc1Cl` (relative stereo), 30.

Another assay is filed under the species Homo sapiens. Description: Selectivity ratio of EC50 for human 5HT2B receptor to EC50 for human 5HT2C receptor.
For `NC[C@H]1C[C@@H]1c1ccccc1-c1cc2ccccc2o1` (relative stereo), the Ratio EC50 was more than 1.
Consider `NC[C@@H]1C[C@H]1c1ccccc1Br` (relative stereo) [listing 1 of 2 here], for which the Ratio EC50 stood at 3.7.
With `NC[C@H]1C[C@@H]1c1ccc(F)cc1` (relative stereo), the Ratio EC50 is 1.9.
For the molecule `NC[C@H]1C[C@@H]1c1ccc(F)cc1Cl` (relative stereo), the Ratio EC50 is 7.3.

The target in the next assay is T1, 5-hydroxytryptamine receptor 2A. The experiment in a line: Displacement of [3H]ketanserin from human 5HT2A receptor.
By Ki is commonly meant a measure of affinity in units of concentration, obtained from inhibition or displacement. Low values mean higher affinity, high ones lower affinity. The molecule `NC[C@@H]1C[C@H]1c1ccccc1Br` (relative stereo) [listing 2 of 2 here] displayed a Ki of 655 nM.

The target of a further assay is T2, 5-hydroxytryptamine receptor 2B. Description: Displacement of [3H]LSD from human 5HT2B receptor.
Consider `NC[C@@H]1C[C@H]1c1ccccc1Br` (relative stereo) [listing 2 of 2 here], for which the affinity corresponds to a Ki of 22 nM.

The target of another assay is T4, 5-hydroxytryptamine receptor 2C. Description: Displacement of [3H]mesulergine from 5HT2C receptor.
As for `NC[C@@H]1C[C@H]1c1ccccc1Br` (relative stereo) [listing 2 of 2 here], affinity was put at a Ki of 124 nM.

The target of a further assay is Sodium-dependent serotonin transporter (Homo sapiens, UniProt P31645). The experiment in a line: Displacement of [3H]citalopram from SERT.
Chain of Sodium-dependent serotonin transporter (P31645 whole entry): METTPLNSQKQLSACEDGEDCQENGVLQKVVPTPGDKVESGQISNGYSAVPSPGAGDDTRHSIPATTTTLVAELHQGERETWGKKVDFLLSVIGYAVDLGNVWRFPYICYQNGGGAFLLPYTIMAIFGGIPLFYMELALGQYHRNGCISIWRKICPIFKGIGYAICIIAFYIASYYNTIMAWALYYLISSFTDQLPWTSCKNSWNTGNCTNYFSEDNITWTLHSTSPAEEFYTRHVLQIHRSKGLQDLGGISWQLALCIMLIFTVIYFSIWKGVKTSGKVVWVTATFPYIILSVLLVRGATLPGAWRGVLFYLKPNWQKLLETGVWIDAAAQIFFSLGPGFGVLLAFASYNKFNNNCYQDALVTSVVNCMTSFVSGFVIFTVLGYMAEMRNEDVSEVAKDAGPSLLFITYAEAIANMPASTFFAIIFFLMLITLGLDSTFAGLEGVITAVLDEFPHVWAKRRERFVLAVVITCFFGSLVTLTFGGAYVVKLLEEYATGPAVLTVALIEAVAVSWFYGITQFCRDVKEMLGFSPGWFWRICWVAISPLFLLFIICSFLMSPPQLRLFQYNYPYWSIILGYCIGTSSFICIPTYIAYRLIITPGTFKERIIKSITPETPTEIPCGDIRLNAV
`NC[C@@H]1C[C@H]1c1ccccc1Br` (relative stereo) [listing 2 of 2 here] gave a Ki of 2720 nM.

The target in another assay is Sodium-dependent noradrenaline transporter (Homo sapiens, UniProt P23975). The experiment in a line: Displacement of [3H]nisoxetine from NET.
Chain of Sodium-dependent noradrenaline transporter (P23975 whole entry): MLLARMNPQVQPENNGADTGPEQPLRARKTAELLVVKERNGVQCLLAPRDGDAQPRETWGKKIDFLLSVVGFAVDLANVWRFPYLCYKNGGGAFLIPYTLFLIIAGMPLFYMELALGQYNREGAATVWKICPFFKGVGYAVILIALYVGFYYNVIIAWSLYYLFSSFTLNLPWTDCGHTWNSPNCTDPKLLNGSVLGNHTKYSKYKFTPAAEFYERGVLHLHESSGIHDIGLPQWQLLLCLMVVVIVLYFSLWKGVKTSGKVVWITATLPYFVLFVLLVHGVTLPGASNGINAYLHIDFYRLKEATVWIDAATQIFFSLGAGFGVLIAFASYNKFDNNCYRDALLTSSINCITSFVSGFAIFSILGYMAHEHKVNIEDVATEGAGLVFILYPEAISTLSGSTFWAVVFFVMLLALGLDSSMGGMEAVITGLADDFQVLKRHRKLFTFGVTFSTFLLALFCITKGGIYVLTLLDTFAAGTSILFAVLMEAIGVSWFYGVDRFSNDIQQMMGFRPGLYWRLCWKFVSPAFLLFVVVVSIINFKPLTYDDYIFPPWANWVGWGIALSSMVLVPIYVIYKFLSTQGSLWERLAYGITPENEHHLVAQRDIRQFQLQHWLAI
In turn, `NC[C@@H]1C[C@H]1c1ccccc1Br` (relative stereo) [listing 2 of 2 here] returned a Ki of 2730 nM.
For the molecule `C[C@H]1CNCCc2ccc(Cl)cc21` [LORCASERIN], the Ki was more than 10000 nM.

A further assay addresses Sodium-dependent dopamine transporter (Homo sapiens, UniProt Q01959). Description: Displacement of [3H]WIN-35428 from DAT. In general terms: In a radioligand displacement assay an active substance lowers the binding of a labelled ligand.
As for `NC[C@@H]1C[C@H]1c1ccccc1Br` (relative stereo) [listing 2 of 2 here], the inhibition constant Ki is more than 10000 nM.
In the case of `C[C@H]1CNCCc2ccc(Cl)cc21` [LORCASERIN], the inhibition constant Ki is more than 10000 nM.

Test system in another assay: not listed separately
Description: Selectivity ratio of Ki for human 5HT2A receptor to Ki for 5HT2C receptor.
In the case of `NC[C@@H]1C[C@H]1c1ccccc1Br` (relative stereo) [listing 1 of 2 here], the Ratio Ki turned out to be 5.3.
Take `NC[C@H]1C[C@@H]1c1ccc(F)cc1` (relative stereo): the Ratio Ki stood at 11.5.
The same measure, in the same setting: for `NC[C@H]1C[C@@H]1c1ccc(F)cc1Cl` (relative stereo) the value was 1.2.

Test system in a further assay: not listed separately
Description: Selectivity ratio of Ki for human 5HT2B receptor to Ki for 5HT2C receptor.
In the case of `NC[C@@H]1C[C@H]1c1ccccc1Br` (relative stereo) [listing 1 of 2 here], the Ratio Ki turned out to be 0.18.
On the same count and under the same terms, for `NC[C@H]1C[C@@H]1c1ccc(F)cc1` (relative stereo) the value was 0.37.
Consider `NC[C@H]1C[C@@H]1c1ccc(F)cc1Cl` (relative stereo), for which the Ratio Ki stood at 0.08.

For the next assay, the system named is Mus musculus. Description: Antidepressant activity in C57BL/6J mouse assessed as decrease in immobility time at 10 mg/kg, ip administered 30 mins prior to testing measured every 1 min for 6 mins by forced swim test relative to control. The assay is classed as functional. The essentials:
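Male C57BL/6J mice, 9 weeks old, housed 4 per cage on a 12 h light-dark cycle. Compound given ip in 10% DMSO in saline 30 min before testing. Each mouse was placed alone in a glass cylinder holding 12 cm of water at 23 ± 1 °C. Immobility (floating posture) was scored every 1 min over a 6 min trial and compared with vehicle.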
On to `CN[C@H]1CC[C@@H](c2ccc(Cl)c(Cl)c2)c2ccccc21`, for which the outcome was Active.
